Source: PubChem BioAssay AID624467 (The Scripps Research Institute Molecular Screening Center, 2012)
Hit rate of the full screen: of about 360,000 compounds, about 3,600 (1%) were called active. This excerpt belongs to a sample that is enriched for actives. A number with no mark means an inactive call.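 How the source made its calls: active means activation above the mean activation of all test compounds in the run plus 3 SD (cut at about 38% in these data); inactive means the rest.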

Each molecule was assayed against Trace amine-associated receptor 1 (Homo sapiens) (UniProt Q96RJ0) (assay: activators of TAAR1 calcium mobilization – Fluo-8 calcium fluorescence, CHO RD-HGA16 cells, primary screen (AID 624467)). Settings: CHO RD-HGA16 TAAR1, Fluo-8 calcium fluorescence; at 3 µM; hits give high values; vehicle wells 0%, saturating PEA agonist 100%.
Sequence of Trace amine-associated receptor 1 (Homo sapiens) (Q96RJ0 whole entry, looked up): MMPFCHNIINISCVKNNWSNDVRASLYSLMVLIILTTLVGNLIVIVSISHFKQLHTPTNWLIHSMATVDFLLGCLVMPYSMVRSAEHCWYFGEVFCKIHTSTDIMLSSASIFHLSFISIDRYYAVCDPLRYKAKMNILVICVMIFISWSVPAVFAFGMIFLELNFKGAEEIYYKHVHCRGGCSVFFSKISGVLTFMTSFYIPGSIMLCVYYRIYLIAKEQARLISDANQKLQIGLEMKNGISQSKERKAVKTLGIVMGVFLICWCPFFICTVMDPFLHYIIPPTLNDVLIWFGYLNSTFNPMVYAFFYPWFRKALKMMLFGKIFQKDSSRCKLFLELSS
Summary of the method: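 Repeats: no replicates (n 1) | Material: CHO-derived RD-HGA16 cells with stable Gα16 and human TAAR1 | Technique: Kinetic Fluo-8 calcium fluorescence | Schedule: 17-24 h seeding, 75 min 37 °C dye, 30 min RT | Evaluation: % activation from peak over basal fluorescence ratio, DMSO-to-PEA scaled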

Compound	activation
CC1CCN(C(=O)c2cccc(S(=O)(=O)N3CCCc4ccccc43)c2)CC1	2.06%
CCCc1cc(C(=O)Nc2ccc(C(=O)OC)cc2)cs1	42.9% (active)
COc1cccc(CNC(=O)[C@H]2CCCN2C(=O)[C@H]2CCCN2C(=O)c2ccc(F)cc2)c1	-0.3%
COc1ccccc1N1CCN(C(=O)c2cn(-c3ccccc3)nc2-c2cccnc2)CC1	19.1%
COc1ccc(C)cc1NC(=S)N1CCOCC1	0.86%
CC(C)c1ccc(S(=O)(=O)NC2CCCC2)cc1	1.12%
CCOc1ccc(-n2c(SCC(=O)NC3CCS(=O)(=O)C3)nnc2-c2cccnc2)cc1 (centres undefined)	-0.1%
CCC(Sc1nncn1C)C(=O)Nc1nnc(-c2ccc(Cl)cc2)s1 (centres undefined)	0.73%
CCc1ccc(-c2nn(-c3ccccc3C)cc2C(=O)N2CCN(C3CCS(=O)(=O)C3)CC2)cc1 (centres undefined)	1.27%
NC(N)=Nc1nc2ccc(Br)cc2c(=O)[nH]1	10.5%
C=CC1=CCN(S(=O)(=O)C(C)(C)C)[C@@H]1CCO	3.56%
NS(=O)(=O)c1ccc(NC(=S)NC(=O)c2cccnc2)cc1	0.75%
CCOc1ccc(Br)cc1CSC(=N)N	70.5% (active)
CCOC(=O)CNC(=O)N(C)[C@H]1C[C@H]2c3[nH]c4c(-c5ccc6c(c5)OCO6)cccc4c3CCN2C(=O)[C@H]1[C@H](C)O	11.6%
Cn1c(=O)c2c(ncn2CCc2ccccc2)n(C)c1=O	2.07%
COc1cc(OC)c(-n2cc(-c3ccc(Cl)cc3)[nH]c2=O)cc1Cl	135% (active)
NC1=NC(c2ccc([N+](=O)[O-])cc2)N(c2ccc(F)cc2)C(N)=N1 (centres undefined)	2.32%
COc1cc(NC(=O)c2ccc(-c3csc(C)n3)cc2)c(OC)cc1Cl	3.15%
O=C(NC1CCCC1)c1cc(-c2ccccc2)on1	2.47%
Nc1nc2c(ncn2[C@@H]2O[C@H](C(=O)N[C@@H](Cc3ccccc3)C(=O)NCc3ccccc3)[C@@H](O)[C@H]2O)c(=O)[nH]1	5.02%
Cc1cccc(OCCNC(=S)NC(=O)c2cccnc2)c1	-0.63%
CCOC(=O)C1CCCN(C(=O)C2CCN(c3nnc(-n4cccc4)s3)CC2)C1 (centres undefined)	-0.39%
CCCNC(=O)CCc1c(C)nc2c(c(C)nn2-c2ccccc2)c1C	1.73%
CCCCCCCCN1C(=O)[C@@H](CC(=O)NCc2ccccc2)C[C@@]2(C(=O)OC)C1=C[C@H](C(C)(C)C)O[C@@H]2C	-0.96%
CCC(CC)NC(=O)CSc1nnc(-c2c[nH]c3ccccc23)o1	3.45%
Cn1cnc2c1c(=O)n(Cc1c(Cl)cccc1Cl)c(=O)n2C	1.55%
COc1ccc(OC)c(C(C)NC(=S)Nc2ccc(S(=O)(=O)Nc3ncccn3)cc2)c1 (centres undefined)	1.66%

Compound	activation
COc1ccccc1OC(C)C(=O)Nc1ccc(S(=O)(=O)Nc2nccs2)cc1 (centres undefined)	3.3%
CCCc1nnc(SCC(=O)N2C(C)CCCC2C)n1CC (centres undefined)	7.54%
c1ccc(C2CNCc3c2ccc2ccccc32)cc1 (centres undefined)	82% (active)
Cc1ccc(S(=O)(=O)N(CC(=O)N2CCc3ccccc3C2)c2cccc(Cl)c2)cc1	49.8% (active)
O=C(CCCN=C1NS(=O)(=O)c2ccccc21)OCC(=O)c1ccc(F)c(F)c1	86.8% (active)
O=C(Nc1nnc([C@H]2C[C@H](O)[C@@H](CO)O2)s1)c1cccc(Cl)c1	2.33%
CC(C)(C)NC(=O)NC(=O)COC(=O)Cc1ccc(Cl)cc1Cl	-2.34%
COC(=O)[C@]12C[C@H](CC(=O)NCc3ccccc3)C(=O)N(CCC3=CCCCC3)C1=C[C@H](C(C)(C)C)O[C@@H]2C	-2.08%
CC/C(=C(/c1ccccc1)c1ccc(OCC[N+](C)(C)C)cc1)c1ccccc1	13.5%
COC(=O)c1ccc2nc(-c3cccc(Br)c3)c(Cc3ccccc3C(F)(F)F)n2c1	4.12%
CN(C(=O)CN1C(=O)NC(C)(CCc2ccccc2)C1=O)c1ccccc1 (centres undefined)	1.03%
Cc1cc(O)ccc1-c1cc(C(=O)NCc2cc(C(F)(F)F)cc(C(F)(F)F)c2)[nH]n1	39.9% (active)
CC(=O)NC1C(Oc2ccc(C)cc2)OC2COC(c3ccco3)OC2C1O (centres undefined)	1.22%
CCOc1ncccc1C(=O)OCC(=O)c1c[nH]c2ccccc12	14.1%
Cc1c(C(=O)NCc2ccc(C#N)cc2)sc(=O)n1Cc1ccc(C(=O)N(C)C)cc1	2.3%
C=CCNC(=S)N1CCc2[nH]c3ccccc3c2C1	6.5%
Cc1ccc(NC(=O)Cn2sc3ccccc3c2=O)cc1	37.5% (active)
COc1ccc(Cl)cc1C(=O)NNC(=S)NC(=O)/C=C/c1ccco1	55.3% (active)
COC(=O)C1=C(C)N(Cc2ccccc2C(F)(F)F)C(=NCc2ccc(OC)cc2)NC1c1cccc(C(F)(F)F)c1 (centres undefined)	9.5%
CN1C(=O)/C(=N/OC(=O)c2ccccc2Br)c2ccccc21	2.86%
COc1cc(/C=N\NC(=O)c2nonc2N)c(OC)cc1Br	1.69%
O=C(Nc1ccccc1)Nc1nnc(COc2ccccc2F)s1	49.8% (active)
CCOC(=O)[C@]12CCCC=C1N(CCC1=CCCCC1)C(=O)[C@H](CC(=O)NCCCOC)C2	-0.95%
CCO[C@H]1OC(C(=O)N2CCOCC2)=C[C@@H](c2ccc3c(c2)OCO3)[C@@H]1CCCO	5.53%
Cc1onc(-c2ccccc2)c1C(=O)NNC(=S)NC(=O)c1ccc(F)cc1	112% (active)
Cc1cc(N2CCOCC2)nc2ccc(NC(=S)N3CCN(Cc4ccccc4)CC3)cc12	7.44%
CCOc1cc(C(=O)N2CCc3cc(OC)c(OC)cc3C2)ccc1OC(F)F	3.06%
